Laboratory results published in ChEMBL document CHEMBL1795280, “Design, synthesis and activity of a potent, selective series of N-aryl pyridinone inhibitors of p38 kinase” (Bioorg Med Chem Lett, 2011).
Blank lines part the entries; values can stand above or below the compound they belong to. The source made the active and inactive calls. No cut-off for these calls is given here.

How the values were obtained:
[1] = target: T1, Mitogen-activated protein kinase 14 (Homo sapiens, UniProt Q16539); assay: Inhibition of p38alpha assessed as phosphorylation of […] after 60 mins by fluorescence assay
T1 sequence (Q16539 whole entry): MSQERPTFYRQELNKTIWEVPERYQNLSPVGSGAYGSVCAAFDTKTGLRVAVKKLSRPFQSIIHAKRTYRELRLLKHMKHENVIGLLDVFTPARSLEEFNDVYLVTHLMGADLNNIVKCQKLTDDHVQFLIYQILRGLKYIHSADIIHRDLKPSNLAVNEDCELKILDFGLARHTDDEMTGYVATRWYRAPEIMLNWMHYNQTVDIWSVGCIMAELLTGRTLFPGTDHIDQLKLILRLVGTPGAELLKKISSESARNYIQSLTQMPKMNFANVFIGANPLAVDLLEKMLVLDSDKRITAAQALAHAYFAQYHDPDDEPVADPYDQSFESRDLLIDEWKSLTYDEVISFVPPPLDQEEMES
Method in brief: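 Cascade assay in which activated p38α (6 pM final) activates unactivated MK2 (1 nM), which phosphorylates FITC-labelled Hsp27 peptide (1 nM) with […]. Inhibitor 0.2–10,000 nM. Room temperature, 60 min, EDTA quench. Phospho-peptide quantified by Caliper LabChip; IC50.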

PBMC = assay: Antiinflammatory activity in human PBMC assessed as inhibition of LPS-induced TNFalpha production treated 1 hr before LPS challenge measured after 18 hrs; format: functional, cell-based
Method in brief: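 PBMCs isolated by Ficoll from heparinized blood of two healthy donors, in DMEM with 5% endotoxin-free FBS, 2.5 × 10⁵ cells/well. Pretreated 1 h with compound (0.0001–25 µM range), then stimulated 18 h with 22 ng/ml LPS. Final DMSO 0.25%. Secreted TNFα measured by MSD; IC50 reported.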

[2] = Metabolic stability in human liver microsomes assessed as compound remaining at 2 uM after 45 mins by LC/MS analysis; format: ADME, Microsome; settings: read-out: Stability
[3] = Metabolic stability in rat liver microsomes assessed as compound remaining at 2 uM after 45 mins by LC/MS analysis; format: ADME, Microsome; settings: read-out: Stability
Rattus norvegicus [4] = assay: Antiinflammatory activity in Lewis rat assessed as inhibition of LPS-induced TNFalpha production at 5 mg/kg, po administered 4 hrs before LPS challenge by ELISA; format: functional
Method in brief: (§1)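 Adult male Lewis rats (225–250 g), fasted 18 h with free access to water. Compound or vehicle given by oral gavage (1 mL). LPS (E. coli 0111:B4) given 1 mg/kg i.v. in saline 2, 4 or 6 h later. Serum taken by cardiac puncture 90 min after LPS. TNFα quantified against a recombinant rat TNF standard curve with a four-parameter fit. Two vehicle groups per experiment, three experiments.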

[5] = target: Tyrosine-protein kinase BTK (Homo sapiens) (UniProt Q06187); assay: Inhibition of BTK at 10 uM
Chain of Tyrosine-protein kinase BTK (Homo sapiens) (Q06187 whole entry): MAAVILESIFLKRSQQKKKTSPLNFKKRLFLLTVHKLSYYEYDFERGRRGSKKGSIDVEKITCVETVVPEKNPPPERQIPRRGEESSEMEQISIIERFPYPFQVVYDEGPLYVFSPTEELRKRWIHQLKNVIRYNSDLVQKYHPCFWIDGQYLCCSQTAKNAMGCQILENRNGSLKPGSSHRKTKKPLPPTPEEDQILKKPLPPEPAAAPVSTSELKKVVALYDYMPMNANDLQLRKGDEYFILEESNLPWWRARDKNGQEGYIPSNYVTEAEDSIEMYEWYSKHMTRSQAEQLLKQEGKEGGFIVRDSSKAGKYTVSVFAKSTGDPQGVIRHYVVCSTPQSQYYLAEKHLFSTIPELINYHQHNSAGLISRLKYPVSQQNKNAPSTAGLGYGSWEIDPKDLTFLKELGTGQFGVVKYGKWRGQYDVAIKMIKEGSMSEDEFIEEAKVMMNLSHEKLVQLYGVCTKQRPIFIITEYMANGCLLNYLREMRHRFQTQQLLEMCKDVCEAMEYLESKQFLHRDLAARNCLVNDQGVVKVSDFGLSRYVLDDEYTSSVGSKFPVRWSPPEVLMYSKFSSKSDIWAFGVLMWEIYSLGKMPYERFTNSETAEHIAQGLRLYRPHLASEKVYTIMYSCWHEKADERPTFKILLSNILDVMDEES

[6] = Clearance in iv and po dosed Sprague-Dawley rat; format: ADME, organism-based; settings: in vivo
[7] = Half life in iv and po dosed Sprague-Dawley rat; format: ADME, organism-based; settings: in vivo
[8] = Bioavailability in Sprague-Dawley rat at 5 mg/kg, po; format: ADME, organism-based; settings: in vivo
[9] = Solubility of the compound; format: physicochemical
Rattus norvegicus [10] = assay: Antiarthritic activity in Lewis rat assessed as inhibition of streptococal cell wall-induced increase of paw volume at 60 mg/kg, po qd for 10 days administered 10 days after streptococal cell wall challenge by displacement plethysmometer analysis; format: functional; settings: 240 h
Method in brief: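 Female Lewis rats given intraperitoneal group A streptococcal cell wall peptidoglycan-polysaccharide ([…] bodyweight). Only animals developing the acute phase were treated. Oral gavage (0.5 mL) daily from day 10 to day 21 post-SCW, with methylcellulose/Tween 20 vehicle as comparison. Four to eight animals per group, two paw volumes per animal. Paw volume measured on day 21 by water displacement plethysmometer.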

[11] = target: Cyclin-dependent kinase 2 (Homo sapiens) (UniProt P24941); assay: Inhibition of CDK2 at 10 uM
[12] = target: Aurora kinase A (Homo sapiens) (UniProt O14965); assay: Inhibition of AURKA at 10 uM
[13] = target: Epidermal growth factor receptor (Homo sapiens) (UniProt P00533); assay: Inhibition of EGFR at 10 uM
Chain of Epidermal growth factor receptor (Homo sapiens) (P00533 whole entry): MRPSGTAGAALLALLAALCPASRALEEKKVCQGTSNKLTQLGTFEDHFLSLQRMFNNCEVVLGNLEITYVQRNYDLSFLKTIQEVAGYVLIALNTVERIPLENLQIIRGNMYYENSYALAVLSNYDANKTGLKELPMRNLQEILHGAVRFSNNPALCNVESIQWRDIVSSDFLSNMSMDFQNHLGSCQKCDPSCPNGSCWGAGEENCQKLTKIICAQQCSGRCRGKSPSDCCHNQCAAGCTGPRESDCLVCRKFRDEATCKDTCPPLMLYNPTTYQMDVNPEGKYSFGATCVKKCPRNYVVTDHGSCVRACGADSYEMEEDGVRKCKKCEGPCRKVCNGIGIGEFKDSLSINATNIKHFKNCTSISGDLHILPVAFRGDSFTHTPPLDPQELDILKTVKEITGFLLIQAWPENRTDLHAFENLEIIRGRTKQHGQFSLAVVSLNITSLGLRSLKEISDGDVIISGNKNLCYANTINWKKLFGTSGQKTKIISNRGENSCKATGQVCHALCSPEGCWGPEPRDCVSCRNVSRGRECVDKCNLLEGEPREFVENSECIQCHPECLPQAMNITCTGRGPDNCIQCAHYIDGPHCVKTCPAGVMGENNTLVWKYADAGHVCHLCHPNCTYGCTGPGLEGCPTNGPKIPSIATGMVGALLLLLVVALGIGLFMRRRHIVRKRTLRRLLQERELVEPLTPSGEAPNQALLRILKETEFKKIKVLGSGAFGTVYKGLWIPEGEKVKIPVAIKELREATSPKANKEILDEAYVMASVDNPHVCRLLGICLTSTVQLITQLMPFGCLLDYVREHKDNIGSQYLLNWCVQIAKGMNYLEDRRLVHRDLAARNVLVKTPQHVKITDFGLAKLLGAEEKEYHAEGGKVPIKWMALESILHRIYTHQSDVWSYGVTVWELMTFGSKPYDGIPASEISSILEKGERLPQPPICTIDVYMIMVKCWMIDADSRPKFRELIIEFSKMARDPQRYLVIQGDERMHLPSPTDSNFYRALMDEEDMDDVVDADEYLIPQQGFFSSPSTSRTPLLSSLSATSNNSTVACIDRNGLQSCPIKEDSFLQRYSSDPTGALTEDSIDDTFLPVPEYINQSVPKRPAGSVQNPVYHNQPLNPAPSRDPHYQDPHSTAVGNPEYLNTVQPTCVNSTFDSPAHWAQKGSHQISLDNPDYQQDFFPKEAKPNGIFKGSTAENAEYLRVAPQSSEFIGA

[14] = target: Vascular endothelial growth factor receptor 1 (Homo sapiens) (UniProt P17948); assay: Inhibition of FLT1 at 10 uM
[15] = target: Mitogen-activated protein kinase 3 (Homo sapiens) (UniProt P27361); assay: Inhibition of ERK1 at 10 uM
[16] = target: Serine/threonine-protein kinase mTOR (Homo sapiens) (UniProt P42345); assay: Inhibition of mTOR at 10 uM
[17] = target: Inhibitor of nuclear factor kappa-B kinase subunit beta (Homo sapiens) (UniProt O14920); assay: Inhibition of IKK-beta at 10 uM
[18] = target: Interleukin-1 receptor-associated kinase 4 (Homo sapiens) (UniProt Q9NWZ3); assay: Inhibition of IRAK4 at 10 uM
Chain of Interleukin-1 receptor-associated kinase 4 (Homo sapiens) (Q9NWZ3 whole entry): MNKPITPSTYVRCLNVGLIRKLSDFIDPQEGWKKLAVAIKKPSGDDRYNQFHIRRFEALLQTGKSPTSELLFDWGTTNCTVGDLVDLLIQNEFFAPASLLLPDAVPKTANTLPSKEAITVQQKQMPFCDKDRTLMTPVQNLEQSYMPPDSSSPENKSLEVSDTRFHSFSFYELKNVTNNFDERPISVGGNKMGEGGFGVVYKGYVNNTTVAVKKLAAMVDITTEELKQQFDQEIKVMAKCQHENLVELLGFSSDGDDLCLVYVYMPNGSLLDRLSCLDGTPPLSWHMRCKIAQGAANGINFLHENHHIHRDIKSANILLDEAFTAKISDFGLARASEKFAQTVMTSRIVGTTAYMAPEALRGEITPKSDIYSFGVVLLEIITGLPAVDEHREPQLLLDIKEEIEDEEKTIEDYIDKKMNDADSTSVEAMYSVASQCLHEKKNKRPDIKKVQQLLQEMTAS

[19] = target: Tyrosine-protein kinase JAK1 (Homo sapiens) (UniProt P23458); assay: Inhibition of JAK1 at 10 uM
[20] = target: Tyrosine-protein kinase JAK2 (Homo sapiens) (UniProt O60674); assay: Inhibition of JAK2 at 10 uM
[21] = target: Tyrosine-protein kinase JAK3 (Homo sapiens) (UniProt P52333); assay: Inhibition of JAK3 at 10 uM
[22] = target: Non-receptor tyrosine-protein kinase TYK2 (Homo sapiens) (UniProt P29597); assay: Inhibition of TYK2 at 10 uM
[23] = target: Vascular endothelial growth factor receptor 2 (Homo sapiens) (UniProt P35968); assay: Inhibition of VEGFR2 at 10 uM
[24] = target: Tyrosine-protein kinase Lck (Homo sapiens) (UniProt P06239); assay: Inhibition of LCK at 10 uM
Chain of Tyrosine-protein kinase Lck (Homo sapiens) (P06239 2-509 limits assumed): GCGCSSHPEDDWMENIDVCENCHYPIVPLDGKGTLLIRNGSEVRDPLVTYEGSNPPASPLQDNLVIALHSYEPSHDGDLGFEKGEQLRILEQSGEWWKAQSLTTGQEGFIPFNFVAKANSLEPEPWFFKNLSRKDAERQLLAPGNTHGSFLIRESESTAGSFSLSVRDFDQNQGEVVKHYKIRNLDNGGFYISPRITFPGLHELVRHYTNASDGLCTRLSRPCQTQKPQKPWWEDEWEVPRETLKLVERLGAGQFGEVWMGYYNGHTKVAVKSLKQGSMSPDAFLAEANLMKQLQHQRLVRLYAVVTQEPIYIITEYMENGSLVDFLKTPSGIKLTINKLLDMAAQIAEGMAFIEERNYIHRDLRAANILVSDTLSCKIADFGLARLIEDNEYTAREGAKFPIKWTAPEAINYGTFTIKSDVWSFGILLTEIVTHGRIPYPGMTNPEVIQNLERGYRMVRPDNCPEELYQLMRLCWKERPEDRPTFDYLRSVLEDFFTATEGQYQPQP

[25] = target: Dual specificity mitogen-activated protein kinase kinase 1 (Homo sapiens) (UniProt Q02750); assay: Inhibition of MEK1 at 10 uM
Chain of Dual specificity mitogen-activated protein kinase kinase 1 (Homo sapiens) (Q02750 whole entry): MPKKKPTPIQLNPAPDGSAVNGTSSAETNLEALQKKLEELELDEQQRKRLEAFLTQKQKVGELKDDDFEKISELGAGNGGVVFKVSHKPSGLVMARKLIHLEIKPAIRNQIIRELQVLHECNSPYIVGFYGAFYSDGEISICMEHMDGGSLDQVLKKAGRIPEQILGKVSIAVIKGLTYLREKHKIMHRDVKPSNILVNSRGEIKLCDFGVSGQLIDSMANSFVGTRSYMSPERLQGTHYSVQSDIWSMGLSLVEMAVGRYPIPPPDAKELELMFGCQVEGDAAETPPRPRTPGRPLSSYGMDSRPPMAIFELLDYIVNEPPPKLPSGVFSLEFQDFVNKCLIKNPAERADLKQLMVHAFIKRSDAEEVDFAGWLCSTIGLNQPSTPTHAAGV

[26] = target: Mitogen-activated protein kinase 13 (Homo sapiens) (UniProt O15264); assay: Inhibition of p38delta at 10 uM
[27] = target: Mitogen-activated protein kinase 12 (Homo sapiens) (UniProt P53778); assay: Inhibition of p38-gamma at 10 uM
[28] = Inhibition of JNK at 10 uM
[29] = target: MAP kinase-activated protein kinase 2 (Homo sapiens) (UniProt P49137); assay: Inhibition of MK2 at 10 uM
[30] = target: High affinity nerve growth factor receptor (Homo sapiens) (UniProt P04629); assay: Inhibition of TRKA at 10 uM
[31] = Inhibition of PDGFR at 10 uM
[32] = target: RAF proto-oncogene serine/threonine-protein kinase (Homo sapiens) (UniProt P04049); assay: Inhibition of c-RAF at 10 uM
[33] = target: Rho-associated protein kinase 1 (Homo sapiens) (UniProt Q13464); assay: Inhibition of ROCK1 at 10 uM
[34] = target: Rho-associated protein kinase 2 (Homo sapiens) (UniProt O75116); assay: Inhibition of ROCK2 at 10 uM
Chain of Rho-associated protein kinase 2 (Homo sapiens) (O75116 whole entry, looked up): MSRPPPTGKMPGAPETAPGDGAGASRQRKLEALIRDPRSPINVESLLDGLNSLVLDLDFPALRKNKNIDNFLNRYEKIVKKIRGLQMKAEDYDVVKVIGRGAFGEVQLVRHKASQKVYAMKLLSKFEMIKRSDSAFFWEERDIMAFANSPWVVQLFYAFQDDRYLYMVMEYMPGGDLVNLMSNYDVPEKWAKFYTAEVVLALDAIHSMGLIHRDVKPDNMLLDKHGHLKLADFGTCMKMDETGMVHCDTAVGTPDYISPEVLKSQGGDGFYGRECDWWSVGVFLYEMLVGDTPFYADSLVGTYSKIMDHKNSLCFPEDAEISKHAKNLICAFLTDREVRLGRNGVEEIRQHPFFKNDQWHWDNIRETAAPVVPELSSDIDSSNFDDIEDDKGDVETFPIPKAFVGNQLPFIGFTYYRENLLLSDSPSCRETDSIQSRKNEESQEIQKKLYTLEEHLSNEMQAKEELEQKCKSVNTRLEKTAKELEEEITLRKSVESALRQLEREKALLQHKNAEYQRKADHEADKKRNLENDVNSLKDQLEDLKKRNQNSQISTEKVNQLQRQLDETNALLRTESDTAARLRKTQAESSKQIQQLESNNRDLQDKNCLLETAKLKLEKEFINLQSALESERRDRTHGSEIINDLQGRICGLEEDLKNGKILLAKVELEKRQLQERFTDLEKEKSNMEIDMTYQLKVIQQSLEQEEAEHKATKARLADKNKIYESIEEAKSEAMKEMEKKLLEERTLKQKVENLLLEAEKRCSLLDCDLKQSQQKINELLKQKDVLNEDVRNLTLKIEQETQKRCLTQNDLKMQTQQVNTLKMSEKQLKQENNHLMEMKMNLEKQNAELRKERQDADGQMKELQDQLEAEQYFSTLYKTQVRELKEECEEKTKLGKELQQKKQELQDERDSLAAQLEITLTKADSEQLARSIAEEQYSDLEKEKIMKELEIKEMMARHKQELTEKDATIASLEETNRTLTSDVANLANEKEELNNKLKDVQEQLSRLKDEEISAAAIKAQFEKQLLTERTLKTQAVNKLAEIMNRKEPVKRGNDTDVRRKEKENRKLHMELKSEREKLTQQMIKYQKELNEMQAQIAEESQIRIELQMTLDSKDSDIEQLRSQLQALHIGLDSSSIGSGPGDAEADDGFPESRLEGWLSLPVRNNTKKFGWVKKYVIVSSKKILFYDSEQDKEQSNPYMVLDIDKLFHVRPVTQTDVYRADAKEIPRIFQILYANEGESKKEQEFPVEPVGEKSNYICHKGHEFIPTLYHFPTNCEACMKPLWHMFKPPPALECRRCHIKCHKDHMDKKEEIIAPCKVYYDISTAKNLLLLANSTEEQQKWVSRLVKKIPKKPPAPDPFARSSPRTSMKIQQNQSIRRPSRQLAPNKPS

[35] = target: Tyrosine-protein kinase ZAP-70 (Homo sapiens) (UniProt P43403); assay: Inhibition of ZAP70 at 10 uM
[36] = target: T1, Mitogen-activated protein kinase 14; assay: Inhibition of p38alpha at 10 uM
[37] = target: Mitogen-activated protein kinase 11 (Homo sapiens) (UniProt Q15759); assay: Inhibition of p38beta at 10 uM
[38] = Bioavailability in Sprague-Dawley rat po as suspension; settings: in vivo
[39] = Bioavailability in iv and po dosed Sprague-Dawley rat; format: ADME, organism-based; settings: in vivo
Rattus norvegicus [40] = assay: Antiinflammatory activity in Lewis rat assessed as inhibition of LPS-induced TNFalpha production at 20 mg/kg, po administered 2 hrs before LPS challenge by ELISA; format: functional; method in brief: as §1

IC50 [1]: 7 nM
remaining at 0.75 h, 2 µM [2]: 87%
remaining at 0.75 h, 2 µM [3]: 96%
SMILES: Cc1cc(OCc2ccc(F)cc2F)c(Br)c(=O)n1-c1c(F)cc(OCCO)cc1F
IC50 (PBMC): 61 nM
inhibition in vivo at 5 mg/kg (Rattus norvegicus [4]): 44%

inhibition [5]: < 50%
IC50 [1]: 12 nM
remaining at 0.75 h, 2 µM [2]: 100%
remaining at 0.75 h, 2 µM [3]: 97%
clearance [6]: 9.34 mL/min/kg
half-life [7]: 3.4 h
bioavailability [8]: 93%
solubility [9]: < 10 µg/mL
inhibition [11]: < 50%
inhibition [12]: < 50%
inhibition [13]: < 50%
inhibition [14]: < 50%
inhibition [15]: < 50%
inhibition [16]: < 50%
inhibition [17]: < 50%
inhibition [18]: < 50%
inhibition [19]: < 50%
inhibition [20]: < 50%
inhibition [21]: < 50%
inhibition [22]: < 50%
inhibition [23]: < 50%
inhibition [24]: < 50%
inhibition [25]: < 50%
inhibition [26]: < 50%
inhibition [27]: < 50%
inhibition [28]: < 50%
inhibition [29]: < 50%
inhibition [30]: < 50%
inhibition [31]: < 50%
inhibition [32]: < 50%
inhibition [33]: < 50%
inhibition [34]: < 50%
inhibition [35]: < 50%
inhibition [36]: Active
inhibition [37]: Active
bioavailability [38]: 7%
SMILES: Cc1cc(OCc2ccc(F)cc2F)c(Br)c(=O)n1-c1cccc(C(N)=O)c1
IC50 (PBMC): 64 nM
inhibition in vivo at 5 mg/kg (Rattus norvegicus [4]): 89%
inhibition in vivo at 60 mg/kg (Rattus norvegicus [10]): 40%

IC50 [1]: 261 nM
SMILES: Cc1cc(OCc2ccc(F)cc2F)c(Br)c(=O)n1-c1cccc(CNC(=O)CN)c1

IC50 [1]: 17 nM
remaining at 0.75 h, 2 µM [2]: 95%
remaining at 0.75 h, 2 µM [3]: 92%
clearance [6]: 8.1 mL/min/kg
half-life [7]: 3.1 h
bioavailability [39]: 3%
solubility [9]: < 10 µg/mL
SMILES: CNC(=O)c1cccc(-n2c(C)cc(OCc3ccc(F)cc3F)c(Br)c2=O)c1
IC50 (PBMC): 45 nM
inhibition in vivo at 5 mg/kg (Rattus norvegicus [4]): 70%

inhibition [5]: < 50%
IC50 [1]: 8 nM
remaining at 0.75 h, 2 µM [2]: 70%
remaining at 0.75 h, 2 µM [3]: 69%
clearance [6]: 5.9 mL/min/kg
half-life [7]: 1.5 h
bioavailability [39]: 32%
solubility [9]: < 10 µg/mL
inhibition [11]: < 50%
inhibition [12]: < 50%
inhibition [13]: < 50%
inhibition [14]: < 50%
inhibition [15]: < 50%
inhibition [16]: < 50%
inhibition [17]: < 50%
inhibition [18]: < 50%
inhibition [19]: < 50%
inhibition [20]: < 50%
inhibition [21]: < 50%
inhibition [22]: < 50%
inhibition [23]: < 50%
inhibition [24]: < 50%
inhibition [25]: < 50%
inhibition [26]: < 50%
inhibition [27]: < 50%
inhibition [28]: < 50%
inhibition [29]: < 50%
inhibition [30]: < 50%
inhibition [31]: < 50%
inhibition [32]: < 50%
inhibition [33]: < 50%
inhibition [34]: < 50%
inhibition [35]: < 50%
inhibition [36]: Active
inhibition [37]: Active
SMILES: O=c1c(Cl)c(OCc2ccc(F)cc2F)cc(CO)n1-c1c(F)cccc1F
IC50 (PBMC): 45 nM
inhibition in vivo at 5 mg/kg (Rattus norvegicus [4]): 81%
inhibition in vivo at 60 mg/kg (Rattus norvegicus [10]): 33%

IC50 [1]: 8 nM
SMILES: Cc1cc(OCc2ccc(F)cc2F)c(Br)c(=O)n1-c1c(F)cc(N(C)C)cc1F

IC50 [1]: 251 nM
SMILES: Cc1cc(OCc2ccc(F)cc2F)c(Br)c(=O)n1-c1cccc(CNC(N)=O)c1

IC50 [1]: 20 nM
remaining at 0.75 h, 2 µM [2]: 88%
remaining at 0.75 h, 2 µM [3]: 83%
SMILES: Cc1cc(OCc2ccc(F)cc2F)c(Br)c(=O)n1-c1ccc(CNC(=O)CO)cc1
IC50 (PBMC): 91 nM
inhibition in vivo at 5 mg/kg (Rattus norvegicus [4]): 43%

IC50 [1]: 681 nM
SMILES: Cc1cc(OCc2ccc(F)cc2F)c(Br)c(=O)n1-c1cccc(CN)c1

IC50 [1]: 8 nM
SMILES: CN(C)Cc1cc(OCc2ccc(F)cc2F)c(Cl)c(=O)n1-c1c(F)cccc1F

IC50 [1]: 51 nM
SMILES: Cc1cc(OCc2ccc(F)cc2F)c(Br)c(=O)n1-c1ccc(CN)cc1

IC50 [1]: 1 nM
SMILES: Cc1cc(OCc2ccc(F)cc2F)c(Br)c(=O)n1-c1c(Cl)cccc1Cl

IC50 [1]: 30 nM
SMILES: Cc1cc(OCc2ccccc2)c(Br)c(=O)n1-c1c(Cl)cccc1Cl

IC50 [1]: 2 nM
remaining at 0.75 h, 2 µM [2]: 3%
remaining at 0.75 h, 2 µM [3]: 1%
SMILES: Cc1cccc(C)c1-n1c(C)cc(OCc2ccc(F)cc2F)c(Br)c1=O
IC50 (PBMC): 25 nM
inhibition in vivo at 20 mg/kg (Rattus norvegicus [40]): 66%

IC50 [1]: 126 nM
SMILES: CNC(=O)c1ccc(-n2c(C)cc(OCc3ccc(F)cc3F)c(Br)c2=O)cc1
